In general, MIC50 refers to the lowest concentration that inhibits either 50% of growth or 50% of the strains tested, depending on the study. Broadly, the inhibition is the drop in the measured response relative to a control, in per cent.

≈ marks a conversion by molar mass, not a printed value. Calls of active or inactive are those of the source. The rule behind the calls is not given here. Some results are limits rather than exact numbers.

What all share (type): functional
Assay [1] relates to Escherichia coli. As to the kind of experiment: Antibacterial activity against Escherichia coli assessed as growth inhibition measured after 24 hrs by broth microdilution method. The procedure, abridged:
(§1)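 Broth microdilution per NCCLS. Bacteria were grown in Luria broth to exponential phase. Compounds were dissolved in DMSO (stock 5120 μg/ml), diluted in test medium and tested at two-fold dilutions from 1 to 128 μg/ml. MIC50 is the lowest concentration reducing OD to half that of the untreated control.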
On the technique in general: Broth dilution looks for growth in wells or tubes with falling amounts of substance.

The subject of assay [2] is Stenotrophomonas maltophilia. The experiment in a line: Antibacterial activity against Stenotrophomonas maltophilia assessed as growth inhibition measured at 50 ug/ml after 24 hrs by broth microdilution method.
The subject of assay [3] is Staphylococcus aureus. The experiment in a line: Antibacterial activity against Staphylococcus aureus assessed as growth inhibition measured at 50 ug/ml after 24 hrs by broth microdilution method.
Assay [4] has as its system Pseudomonas aeruginosa. The experiment in a line: Antibacterial activity against Pseudomonas aeruginosa assessed as growth inhibition measured at 50 ug/ml after 24 hrs by broth microdilution method.
The subject of assay [5] is Escherichia coli. The experiment in a line: Antibacterial activity against Escherichia coli assessed as growth inhibition measured at 50 ug/ml after 24 hrs by broth microdilution method.
Assay [6] has as its system Acinetobacter baumannii. As to the kind of experiment: Antibacterial activity against Acinetobacter baumannii assessed as growth inhibition measured at 50 ug/ml after 24 hrs by broth microdilution method.
For assay [7], the system named is Stenotrophomonas maltophilia. The experiment in a line: Antibacterial activity against Stenotrophomonas maltophilia assessed as growth inhibition measured after 24 hrs by broth microdilution method. The procedure, abridged: as §1
In assay [8] the test system is Pseudomonas aeruginosa. As to the kind of experiment: Antibacterial activity against Pseudomonas aeruginosa assessed as growth inhibition measured after 24 hrs by broth microdilution method. The procedure, abridged: as §1
Assay [9] concerns Acinetobacter baumannii. The experiment in a line: Antibacterial activity against Acinetobacter baumannii assessed as growth inhibition measured after 24 hrs by broth microdilution method. The procedure, abridged: as §1
The subject of assay [10] is Staphylococcus aureus. As to the kind of experiment: Antibacterial activity against Staphylococcus aureus assessed as growth inhibition measured after 24 hrs by broth microdilution method. The procedure, abridged:
as §1

As for `COC1=C(c2ccccc2)C(=O)O/C1=C\c1ccccc1`, in assay [1], the MIC50 stood at 3.91 µg/mL (≈ 14 µM). For the same molecule, the inhibition at 50 µg/mL came out at 19.7% in assay [2], 45.4% in [4], 60.2% in assay [5] and 18.2% in assay [6]. In addition, in assay [3], the inhibition result was “inactive”.

With `COC1=C(c2ccccc2)C(=O)O/C1=C\c1ccc(N2CCOCC2)c(F)c1`, the MIC50 in [1] was more than 50 µg/mL. For the same molecule, in assay [3], the inhibition entry was “inactive”. Moreover, the inhibition at 50 µg/mL in assay [4] was determined as 17.6%; in assay [5], 45.4%; in assay [6], 10%.

For the molecule `COC1=C(c2ccc(Br)cc2)C(=O)OC1C(O)c1ccc(N2CCOCC2)c(F)c1` (centres undefined), the MIC50 in assay [1] was found to be 1.01 µg/mL (≈ 2.11 µM); in assay [7], 11.8 µg/mL (≈ 24.8 µM). In assay [3], the inhibition result was “inactive”. Further, the inhibition at 50 µg/mL in assay [4] turned out to be 35.6%; in assay [5] it was 45.5%; in [6], 32.9%.

As to `COC1=C(c2cccc(F)c2)C(=O)OC1C(O)c1ccc(N2CCOCC2)c(F)c1` (centres undefined), the MIC50 in [1] came out at 4.09 µg/mL (≈ 9.8 µM). Moreover, the inhibition at 50 µg/mL turned out to be 41.5% in assay [2], 38.2% in assay [4], 72% in [5] and 30.9% in assay [6]. Further, the inhibition entry in assay [3] was “inactive”.

Turning to `COC1=C(c2ccccc2)C(=O)OC1C(O)c1ccc(N2CCOCC2)c(F)c1` (centres undefined), the MIC50 in assay [1] was determined as 36.5 µg/mL (≈ 91.3 µM). In addition, the inhibition at 50 µg/mL was determined as 17.1% in assay [2], 34.8% in assay [4], 52.4% in assay [5] and 29.2% in assay [6]. Further, the inhibition result in [3] is “inactive”.

Regarding `COC1=C(c2ccc(Cl)cc2)C(=O)OC1C(O)c1ccc(N2CCOCC2)c(F)c1` (centres undefined), in assay [1], the MIC50 is 30.3 µg/mL (≈ 69.7 µM). In addition, in assay [3], the inhibition entry was “inactive”. For the same molecule, the inhibition at 50 µg/mL in assay [4] was 31.7%; in [5], 61.8%; in [6], 22.1%.

Take `O=C1O/C(=C\c2ccccc2)C(O)=C1c1ccccc1` [PULVINONE]: the MIC50 in assay [1] is 1.38 µg/mL (≈ 5.22 µM); in assay [7] it was 12.8 µg/mL (≈ 48.4 µM); in assay [8], more than 50 µg/mL; in assay [9], more than 50 µg/mL. Moreover, the inhibition at 50 µg/mL in assay [3] was 59.2%.

Regarding `COC1=C(c2ccc(C)cc2)C(=O)OC1C(O)c1ccc(N2CCOCC2)c(F)c1` (centres undefined), the MIC50 in assay [1] is 3.67 µg/mL (≈ 8.88 µM). Besides, the inhibition at 50 µg/mL in assay [2] was 1.1%; in assay [4] it was 31.8%; in assay [5], 58.3%; in assay [6], 4.9%. Besides, the inhibition entry in [3] was “inactive”.

Regarding `COC1=C(c2ccc(Cl)cc2)C(=O)O/C1=C\c1ccc(N2CCOCC2)c(F)c1`, in assay [1], the MIC50 was 7.4 µg/mL (≈ 17.8 µM). Further, in assay [3], the inhibition result is “inactive”. The inhibition at 50 µg/mL in assay [4] amounted to 45.3%; in assay [5] it was 70.7%.

Consider `COC1=C(c2ccc(F)cc2)C(=O)OC1C(O)c1ccc(N2CCOCC2)c(F)c1` (centres undefined), for which the MIC50 in assay [1] is more than 50 µg/mL. Also, the inhibition at 50 µg/mL in [2] amounted to 31.9%; in assay [4] it was 35.2%; in [5], 42%; in assay [6] it was 22.8%. Further, the inhibition result in [3] is “inactive”.

In the case of `O=C1O/C(=C\c2ccc(N3CCOCC3)c(F)c2)C(O)=C1c1ccc(F)cc1`, the MIC50 in [1] stood at 15.6 µg/mL (≈ 40.5 µM). The inhibition at 50 µg/mL in assay [2] stood at 27.8%; in assay [4], 23.2%; in assay [5], 56.8%; in [6], 15.6%. The inhibition result in assay [3] was “inactive”.

With `COC1=C(c2ccccc2)C(=O)OC1C(O)c1ccccc1` (centres undefined), in [1], the MIC50 was determined as 5.86 µg/mL (≈ 19.8 µM). Besides, the inhibition at 50 µg/mL came out at 18% in [2], 53.2% in [4], 61.7% in [5] and 25.9% in assay [6]. Also, the inhibition entry in assay [3] was “inactive”.

For the molecule `COC1=C(c2ccc(F)cc2)C(=O)O/C1=C\c1ccc(N2CCOCC2)c(F)c1`, the MIC50 in [1] was more than 50 µg/mL; in [7] it was 20.6 µg/mL (≈ 51.7 µM). Also, the inhibition at 50 µg/mL is 59.4% in [2], 23.4% in assay [4], 37.6% in assay [5] and 20.1% in assay [6]. In assay [3], the inhibition result is “inactive”.

Consider `C[C@H]1COc2c(N3CCN(C)CC3)c(F)cc3c(=O)c(C(=O)O)cn1c23.C[C@H]1COc2c(N3CCN(C)CC3)c(F)cc3c(=O)c(C(=O)O)cn1c23.O` [LEVOFLOXACIN], for which the MIC50 in assay [1], in assay [7], in assay [8], in assay [10] and in assay [9] was less than 0.25 µg/mL each time.

(Values after ChEMBL document CHEMBL2311458, “A facile synthesis, antibacterial activity of pulvinone and its derivatives” (2013).)
